In ChEMBL document CHEMBL2040780, “Antiarrhythmic properties of phenylpiperazine derivatives of phenytoin with α₁-adrenoceptor affinities” (Bioorg Med Chem, 2012):
Calls of active or inactive are those of the source. No cut-off for these calls is given here.

How the values were obtained:
Rattus norvegicus [1] = experiment: Antiarrhythmic activity in Wistar rat assessed as protection against adrenaline-induced extrasystoles at 2.5 to 10 mg/kg, iv administered 15 mins prior to adrenaline-challenge; format: functional, organism-based; conditions: Heart
In short: (§1)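 Szekeres model in male Wistar rats anaesthetised with thiopental (60 mg/kg ip). Test compound given iv in water (2.5–10 mg/kg) 15 min before adrenaline 20 µg/kg iv. Scored for extrasystoles, bigeminy and mortality; activity means no premature beats and inhibited arrhythmia versus controls.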

Rattus norvegicus [2] = experiment: Antiarrhythmic activity in iv dosed Wistar rat assessed as protection against adrenaline-induced arrhythmia administered 15 mins prior to adrenaline-challenge; format: functional; conditions: Heart; in short: as §1
[3] = target: T1, Adrenergic receptor alpha-1 (Rattus norvegicus, UniProt P15823+P23944+P43140); experiment: Displacement of [3H]prazosin from alpha1 adrenoceptor in rat cerebral cortex after 30 mins by microbeta scintillation counting; format: tissue-based
T1 sequence (P15823 whole entry): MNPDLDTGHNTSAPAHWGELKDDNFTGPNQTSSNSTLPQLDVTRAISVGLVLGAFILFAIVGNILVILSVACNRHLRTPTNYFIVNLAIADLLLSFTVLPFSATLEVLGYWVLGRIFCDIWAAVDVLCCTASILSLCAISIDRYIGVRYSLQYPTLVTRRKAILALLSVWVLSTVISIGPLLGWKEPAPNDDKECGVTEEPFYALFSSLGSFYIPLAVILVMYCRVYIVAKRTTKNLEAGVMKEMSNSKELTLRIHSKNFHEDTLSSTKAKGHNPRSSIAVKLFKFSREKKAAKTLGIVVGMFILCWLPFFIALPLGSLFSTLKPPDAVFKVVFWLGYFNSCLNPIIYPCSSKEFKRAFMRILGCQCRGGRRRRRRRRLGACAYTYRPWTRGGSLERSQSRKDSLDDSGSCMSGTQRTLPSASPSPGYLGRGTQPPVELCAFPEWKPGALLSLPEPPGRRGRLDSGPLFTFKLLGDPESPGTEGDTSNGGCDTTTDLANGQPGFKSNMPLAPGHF
T1 sequence (P23944 whole entry): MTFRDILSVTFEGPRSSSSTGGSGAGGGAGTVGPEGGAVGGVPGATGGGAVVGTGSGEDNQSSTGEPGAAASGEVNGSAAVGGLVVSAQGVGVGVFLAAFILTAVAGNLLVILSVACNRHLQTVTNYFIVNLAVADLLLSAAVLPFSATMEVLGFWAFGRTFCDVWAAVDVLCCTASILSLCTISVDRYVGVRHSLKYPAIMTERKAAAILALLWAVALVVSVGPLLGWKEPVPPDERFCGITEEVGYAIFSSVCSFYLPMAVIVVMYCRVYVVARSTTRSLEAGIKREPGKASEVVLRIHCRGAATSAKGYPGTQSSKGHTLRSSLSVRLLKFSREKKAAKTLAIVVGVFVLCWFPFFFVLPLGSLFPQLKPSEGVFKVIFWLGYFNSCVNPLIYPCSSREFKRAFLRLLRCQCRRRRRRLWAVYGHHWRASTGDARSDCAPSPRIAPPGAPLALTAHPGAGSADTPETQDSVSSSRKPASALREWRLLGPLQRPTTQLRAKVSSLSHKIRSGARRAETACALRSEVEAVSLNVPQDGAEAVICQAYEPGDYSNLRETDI
T1 sequence (P43140 whole entry): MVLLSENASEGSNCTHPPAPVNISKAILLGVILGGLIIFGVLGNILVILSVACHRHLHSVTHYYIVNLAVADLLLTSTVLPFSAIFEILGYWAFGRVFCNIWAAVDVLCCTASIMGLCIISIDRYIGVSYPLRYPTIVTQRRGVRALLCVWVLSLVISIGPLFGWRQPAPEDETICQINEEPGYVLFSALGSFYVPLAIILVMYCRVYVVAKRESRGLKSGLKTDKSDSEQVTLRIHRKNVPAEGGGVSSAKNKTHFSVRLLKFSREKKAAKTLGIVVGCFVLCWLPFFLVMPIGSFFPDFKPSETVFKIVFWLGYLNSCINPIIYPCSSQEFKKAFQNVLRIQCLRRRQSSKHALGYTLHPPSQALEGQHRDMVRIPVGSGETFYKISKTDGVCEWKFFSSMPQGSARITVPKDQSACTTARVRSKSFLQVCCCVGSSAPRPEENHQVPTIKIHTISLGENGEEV
In short: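 Rat cerebral cortex homogenised in ice-cold 50 mM Tris-HCl (pH 7.6 at 25 °C), washed twice at 20000×g and resuspended at 10 mg wet weight/ml. Incubated with [3H]prazosin (19.5 Ci/mmol) and test compound for 30 min at 25 °C. Nonspecific binding defined with 10 µM phentolamine. GF/B filtration, scintillation counting, three-parameter logistic competition fit.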

Rattus norvegicus [4] = experiment: Cardiotoxicity in Wistar rat assessed as effect on P-Q interval at 5 mg/kg, iv after 5 mins; format: toxicity, organism-based; set-up: dose 5 mg/kg, route intravenous; conditions: in vivo
In short: (§2)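 Male Wistar rats (180–250 g), anaesthetised with thiopental 60 mg/kg ip. Compound given iv in water at 10 mg/kg, or at a lower starting dose of 5 or 2.5 mg/kg. Standard lead II ECG recorded at 50 mm/s just before dosing and at 1, 5 and 15 min after. Heart rate and P–Q, Q–T and QRS intervals were read. n=6 per group, mean ± SEM, one-way ANOVA.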

Rattus norvegicus [5] = experiment: Antiarrhythmic activity in Wistar rat assessed as effect on heart beat at 5 mg/kg, iv after 1 min; format: functional; in short: as §2
Rattus norvegicus [6] = experiment: Cardiotoxicity in Wistar rat assessed as effect on Q-T interval at 5 mg/kg, iv after 15 mins; format: toxicity, organism-based; set-up: dose 5 mg/kg, route intravenous; conditions: in vivo, 0.25 h; in short: as §2
Rattus norvegicus [7] = experiment: Hypotensive activity in normotensive Wistar rat assessed as decrease in diastolic blood pressure at 2.5 to 10 mg/kg, iv at 1 min; format: organism-based, Artery; set-up: dose 2.5-10 mg/kg, route intravenous; conditions: in vivo
In short: (§3)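 Right carotid artery cannulated with heparin-saline-filled tubing for blood pressure recording. After 5 min stabilisation, compound injected iv into the caudal vein (2.5–10 mg/kg, 1 ml/kg). Systolic and diastolic pressure followed for 60 min. n=6 per group, mean ± SEM, one-way ANOVA.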

Rattus norvegicus [8] = experiment: Antiarrhythmic activity in Wistar rat assessed as effect on heart beat at 5 mg/kg, iv after 15 mins; format: functional; in short: as §2
Rattus norvegicus [9] = experiment: Hypotensive activity in normotensive Wistar rat assessed as decrease in diastolic blood pressure at 2.5 to 10 mg/kg, iv after 1 min measured up to 60 mins; format: organism-based, Artery; set-up: dose 2.5-10 mg/kg, route intravenous; conditions: in vivo; in short: as §3
Rattus norvegicus [10] = experiment: Cardiotoxicity in Wistar rat assessed as effect on P-Q interval at 5 mg/kg, iv after 1 min; format: toxicity, organism-based; set-up: dose 5 mg/kg, route intravenous; conditions: in vivo; in short: as §2
Rattus norvegicus [11] = experiment: Antiarrhythmic activity in dosed Wistar rat assessed as protection against barium chloride-induced fibrillation administered 15 mins prior to barium chloride-challenge; format: functional, Heart
In short: (§4)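 Szekeres model in male Wistar rats. Activity is gradual disappearance of arrhythmia with restored sinus rhythm; protection against disturbances and death scored. Groups of 6 animals.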

Rattus norvegicus [12] = experiment: Antiarrhythmic activity in iv dosed Wistar rat assessed as protection against barium chloride-induced extrasystoles administered 15 mins prior to barium chloride-challenge; format: functional, Heart; in short: as §4
Rattus norvegicus [13] = experiment: Cardiotoxicity in Wistar rat assessed as effect on Q-T interval at 5 mg/kg, iv after 1 min; format: toxicity, organism-based; set-up: dose 5 mg/kg, route intravenous; conditions: in vivo; in short: as §2
Rattus norvegicus [14] = experiment: Antiarrhythmic activity in Wistar rat assessed as effect on heart beat at 5 mg/kg, iv after 5 mins; format: functional; in short: as §2
Rattus norvegicus [15] = experiment: Hypotensive activity in normotensive Wistar rat assessed as decrease in systolic blood pressure at 2.5 to 10 mg/kg, iv at 1 min; format: organism-based, Artery; set-up: dose 2.5-10 mg/kg, route intravenous; conditions: in vivo; in short: as §3
Rattus norvegicus [16] = experiment: Hypotensive activity in normotensive Wistar rat assessed as decrease in systolic blood pressure at 2.5 to 10 mg/kg, iv after 1 min measured up to 60 mins; format: organism-based, Artery; set-up: dose 2.5-10 mg/kg, route intravenous; conditions: in vivo; in short: as §3
Rattus norvegicus [17] = experiment: Cardiotoxicity in Wistar rat assessed as effect on QRS interval at 5 mg/kg, iv after 15 mins; format: toxicity, organism-based; set-up: dose 5 mg/kg, route intravenous; conditions: in vivo, 0.25 h; in short: as §2
Rattus norvegicus [18] = experiment: Cardiotoxicity in Wistar rat assessed as effect on Q-T interval at 5 mg/kg, iv after 5 mins; format: toxicity, organism-based; set-up: dose 5 mg/kg, route intravenous; conditions: in vivo; in short: as §2
Rattus norvegicus [19] = experiment: Cardiotoxicity in Wistar rat assessed as effect on QRS interval at 5 mg/kg, iv after 5 mins; format: toxicity, organism-based; set-up: dose 5 mg/kg, route intravenous; conditions: in vivo; in short: as §2
Rattus norvegicus [20] = experiment: Cardiotoxicity in Wistar rat assessed as effect on P-Q interval at 5 mg/kg, iv after 15 mins; format: toxicity, organism-based; set-up: dose 5 mg/kg, route intravenous; conditions: in vivo, 0.25 h; in short: as §2
Rattus norvegicus [21] = experiment: Cardiotoxicity in Wistar rat assessed as effect on QRS interval at 5 mg/kg, iv after 1 min; format: toxicity, organism-based; set-up: dose 5 mg/kg, route intravenous; conditions: in vivo; in short: as §2
Rattus norvegicus [22] = experiment: Antiarrhythmic activity in barium chloride-induced Wistar rat arrhythmia model assessed as protection against mortality at 2.5 to 10 mg/kg, iv administered 15 mins prior to barium chloride-challenge; format: functional, organism-based; conditions: Heart; in short: as §4
Rattus norvegicus [23] = experiment: Antiarrhythmic activity in Wistar rat assessed as protection against adrenaline-induced bigeminy at 2.5 to 10 mg/kg, iv administered 15 mins prior to adrenaline-challenge; format: functional, organism-based; conditions: Heart; in short: as §1
Rattus norvegicus [24] = experiment: Antiarrhythmic activity in iv dosed Wistar rat assessed as protection against adrenaline-induced extrasystoles administered 15 mins prior to adrenaline-challenge; format: functional, organism-based; conditions: Heart; in short: as §1
Rattus norvegicus [25] = experiment: Antiarrhythmic activity in iv dosed Wistar rat assessed as protection against adrenaline-induced bigeminy administered 15 mins prior to adrenaline-challenge; format: functional, organism-based; conditions: Heart; in short: as §1

Question: How did the Activity (Rattus norvegicus [1]) turn out when CN1C(=O)N(CC(O)CN2CCN(c3ccccc3F)CC2)C(c2ccccc2)(c2ccccc2)C1=O.Cl (racemic) was run?
Answer: Active

Question: And the ED50 (Rattus norvegicus [2])?
Answer: 1.92 mg/kg

Question: What about the Ki [3] of the same compound?
Answer: 564.6 nM

Question: What about the pKi [3] of the same compound?
Answer: 6.25

Question: What about the Activity (Rattus norvegicus [4]) of the same compound?
Answer: 62 ms

Question: And the Activity (Rattus norvegicus [5])?
Answer: 272 min⁻¹

Question: And the Activity (Rattus norvegicus [6])?
Answer: 68 ms

Question: And the Activity (Rattus norvegicus [7])?
Answer: Toxic

Question: What about the Activity (Rattus norvegicus [8]) of the same compound?
Answer: 258 min⁻¹

Question: And the Activity (Rattus norvegicus [9])?
Answer: Non-toxic

Question: What about the Activity (Rattus norvegicus [10]) of the same compound?
Answer: 64 ms

Question: What about the Activity (Rattus norvegicus [11]) of the same compound?
Answer: >50%

Question: And the Activity (Rattus norvegicus [12])?
Answer: >50%

Question: What about the Activity (Rattus norvegicus [13]) of the same compound?
Answer: 81 ms

Question: And the Activity (Rattus norvegicus [14])?
Answer: 251 min⁻¹

Question: What about the Activity (Rattus norvegicus [15]) of the same compound?
Answer: Toxic

Question: What about the Activity (Rattus norvegicus [16]) of the same compound?
Answer: Non-toxic

Question: And the Activity (Rattus norvegicus [17])?
Answer: 16 ms

Question: And the Activity (Rattus norvegicus [18])?
Answer: 74 ms

Question: What about the Activity (Rattus norvegicus [19]) of the same compound?
Answer: 17 ms

Question: What about the Activity (Rattus norvegicus [20]) of the same compound?
Answer: 59 ms

Question: And the Activity (Rattus norvegicus [21])?
Answer: 20 ms

Question: And the Activity (Rattus norvegicus [22])?
Answer: Active

Question: What about the Activity (Rattus norvegicus [23]) of the same compound?
Answer: Active

Question: How did the Activity (Rattus norvegicus [24]) turn out when c1ccc(CC2=NCCN2)cc1 [TOLAZOLINE] was run?
Answer: Active

Question: And the ED50 (Rattus norvegicus [2])?
Answer: 3.4 mg/kg

Question: And the Activity (Rattus norvegicus [25])?
Answer: Active
